# Experimental data: ChEMBL document CHEMBL2157972, “Selenophene-containing inhibitors of type IIA bacterial topoisomerases” (J Med Chem, 2011)
# Experiments:
# DNA gyrase = DNA gyrase (Staphylococcus aureus, UniProt P0A0K8+P20831); assay: Inhibition of Staphylococcus aureus DNA gyrase by supercoiling assay; format: protein-complex assay
# Staphylococcus aureus [1] = assay: Antibacterial activity against methicillin-resistant Staphylococcus aureus ATCC 700699; format: functional
# Procedure, shortened: (§1)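 Read-out is the minimum inhibitory concentration (MIC), reported in μg/mL, from standard antimicrobial susceptibility testing.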
# [2] = Cytotoxicity against human Hep2 cell line after 72 hrs; format: cell-based; conditions: HEp-2 cells
# Procedure, shortened: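 Human laryngeal epidermoid carcinoma Hep2 cells were exposed for 72 h.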
# Staphylococcus aureus [3] = assay: Antibacterial activity against methicillin-sensitive Staphylococcus aureus ATCC 29213; format: functional; procedure, shortened: as §1
# Staphylococcus aureus [4] = assay: Antibacterial activity against fluoroquinolone resistant Staphylococcus aureus 3-FQR3M ATCC 700699 expressing GyrA Ser84Leu mutant and Glu409Lys mutant and GrlA Ser80Phe mutant; format: functional; procedure, shortened: as §1
# [5] = Cytotoxicity against […] CHO cell line after 72 hrs; format: cell-based, Cricetulus griseus; conditions: chinese hamster, CHO cells
# [6] = Inhibition of Staphylococcus aureus topoisomerase 4 by decatenation assay
# Procedure, shortened: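 Enzyme activity was measured by topoisomerase IV decatenation using S. aureus enzyme. Inhibition is reported as a concentration in μM.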
# [7] = Cytotoxicity against human HeLa cell line after 72 hrs; format: cell-based; conditions: HeLa cells
# Staphylococcus aureus [8] = assay: Antibacterial activity against fluoroquinolone resistant Staphylococcus aureus 4-FQR3M BSA643 expressing GyrA Ser84Leu mutant and GrlA Ser80Tyr and Glu84Gly mutant; format: functional; procedure, shortened: as §1
# [9] = Cytotoxicity against human HepG2 cell line after 72 hrs; format: cell-based; conditions: HepG2 cells
# Staphylococcus aureus [10] = assay: Antibacterial activity against fluoroquinolone resistant Staphylococcus aureus 1-FQR2M BK2384 expressing GyrA Ser84Leu mutant and GrlA Ser80Phe mutant; format: functional; procedure, shortened: as §1
# Staphylococcus aureus [11] = assay: Antibacterial activity against fluoroquinolone resistant Staphylococcus aureus 5-FQR4M BSA678 expressing GyrA Ser84Leu and Ser85Pro mutant and GrlA Ser80Phe and Glu84Lys mutant; format: functional; procedure, shortened: as §1
# Staphylococcus aureus [12] = assay: Antibacterial activity against fluoroquinolone resistant Staphylococcus aureus 2-FQR2M NY2746 expressing GyrA Ser84Leu mutant and GrlA Ser80Phe mutant; format: functional; procedure, shortened: as §1
# hERG (KCNH2) = hERG (KCNH2) (Homo sapiens, UniProt Q12809); assay: Inhibition of human ERG expressed in mammalian cells at 10 uM by patch clamp method; format: cell-based; conditions: mammalian cells that express hERG
# Staphylococcus aureus [13] = assay: Antimicrobial activity against fluoroquinolone sensitive Staphylococcus aureus; format: functional
# Procedure, shortened: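 Standard susceptibility testing. The read-out is the minimum inhibitory concentration, reported in μg/mL.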
# Staphylococcus aureus [14] = assay: Antimicrobial activity against fluoroquinolone resistant Staphylococcus aureus; format: functional; procedure, shortened: as §1
Compound,IC50 (DNA gyrase) [µM],MIC (Staphylococcus aureus [1]) [µg/mL],CC50 at 72 h [2] [µM],MIC (Staphylococcus aureus [3]) [µg/mL],MIC (Staphylococcus aureus [4]) [µg/mL],CC50 at 72 h [5] [µM],IC50 [6] [µM],CC50 at 72 h [7] [µM],MIC (Staphylococcus aureus [8]) [µg/mL],CC50 at 72 h [9] [µM],MIC (Staphylococcus aureus [10]) [µg/mL],MIC (Staphylococcus aureus [11]) [µg/mL],MIC (Staphylococcus aureus [12]) [µg/mL],inhibition at 10 µM (hERG (KCNH2)) [%],MIC90 (Staphylococcus aureus [13]) [µg/mL],MIC90 (Staphylococcus aureus [14]) [µg/mL]
COc1ccc2nccc([C@@H](O)CC[C@@H]3CCN(CCSc4ccc(C#N)[se]4)C[C@@H]3C(=O)O)c2c1 (mixture of isomers),36.6,32,48,32,–,–,–,–,–,–,–,–,–,–,–,–
COc1ccc2nccc([C@H](O)CC[C@@H]3CCN(CCSc4ccc[se]4)C[C@@H]3C(=O)O)c2c1 (mixture of isomers),0.7,0.5,> 100,0.5,0.5,> 100,69,> 100,1,> 100,1,2,1,–,–,–
COc1ccc2nccc([C@H](O)CC[C@@H]3CCN(CCSc4ccc(C=O)[se]4)C[C@@H]3C(=O)O)c2c1 (mixture of isomers),8.9,16,> 100,16,–,–,–,–,–,–,–,–,–,–,–,–
COc1ccc2nccc([C@@H](O)CC[C@@H]3CCN(CCSc4sccc4P(=O)(O)O)C[C@@H]3C(=O)O)c2c1 (mixture of isomers),–,> 64,> 94,> 64,–,–,–,–,–,–,–,–,–,–,–,–
COC(=O)[C@H]1CN(CCSc2ccc(C(F)F)[se]2)CC[C@H]1CCC(=O)c1ccnc2ccc(OC)cc12,–,> 32,–,–,–,–,–,–,–,–,–,–,–,–,–,–
COc1ccc2nccc([C@@H](O)CC[C@@H]3CCN(CCSc4sccc4P(=O)(OC(C)C)OC(C)C)C[C@@H]3C(=O)O)c2c1 (mixture of isomers),> 100,> 64,> 98,> 64,–,–,–,–,–,–,–,–,–,–,–,–
COc1ccc2nccc([C@H](O)CC[C@@H]3CCN(CCSc4ccco4)C[C@@H]3C(=O)O)c2c1 (mixture of isomers),10.2,4,> 100,4,4,> 100,> 100,> 100,16,> 100,8,32,8,14,–,–
COc1ccc2nccc(C(O)CC[C@@H]3CCN(CCC(=O)N4CCCCC4)C[C@@H]3C(=O)O)c2c1 (mixture of isomers),10.6,32,> 100,32,–,–,–,–,–,–,–,–,–,–,–,–
COC(=O)[C@H]1CN(CCSc2sccc2P(=O)(OC(C)C)OC(C)C)CC[C@H]1CCC(=O)c1ccnc2ccc(OC)cc12,–,> 32,–,–,–,–,–,–,–,–,–,–,–,–,–,–
COc1ccc2nccc([C@H](O)CC[C@@H]3CCN(CCSc4sccc4P(=O)(OC(C)C)OC(C)C)C[C@@H]3C(=O)O)c2c1 (mixture of isomers),–,> 64,34,> 64,–,–,–,–,–,–,–,–,–,–,–,–
COc1ccc2nccc([C@H](O)CC[C@@H]3CCN(CCSc4sccc4P(=O)(O)O)C[C@@H]3C(=O)O)c2c1 (mixture of isomers),> 100,> 64,> 100,> 64,–,–,–,–,–,–,–,–,–,–,–,–
COc1ccc2nccc([C@@H](O)CC[C@@H]3CCN(CCSc4cccs4)C[C@@H]3C(=O)O)c2c1 (mixture of isomers),1.4,0.13,> 100,0.25,0.13,> 100,45,> 100,0.25,> 100,0.25,0.5,0.25,–,1,0.5
O=C(O)c1cn(C2CC2)c2cc(N3CCNCC3)c(F)cc2c1=O [CIPROFLOXACIN],–,64,> 100,0.25,64,–,3,–,256,–,64,128,256,–,–,–
COc1ccc2nccc([C@H](O)CC[C@@H]3CCN(CCS(=O)(=O)c4ccc[se]4)C[C@@H]3C(=O)O)c2c1 (mixture of isomers),–,> 64,> 100,> 64,–,–,–,–,–,–,–,–,–,–,–,–
CO/N=C1\CN(c2nc3c(cc2F)c(=O)c(C(=O)O)cn3C2CC2)CC1CN (stereo not given) [GEMIFLOXACIN],–,4,–,0.03,4,–,0.4,–,32,–,1,64,32,–,–,–
